Test results from ChEMBL document CHEMBL3608239, “Identification and optimisation of a 4',5-bisthiazole series of selective phosphatidylinositol-3 kinase alpha inhibitors” (Bioorg Med Chem Lett, 2015).

Tests used:
[1] = Permeability of the compound from basolateral to apical side in human Caco2 cells; assay type: ADME, cell-based; details: Caco-2, read-out: permeability
[2] = Permeability of the compound from apical to basolateral side in human Caco2 cells; assay type: ADME, cell-based; details: Caco-2, read-out: permeability
[3] = Plasma concentration in athymic nude mouse at 10 mg/kg, iv after 2 hrs; assay type: ADME, organism-based
Method in brief: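 Female athymic nude mice, conscious, with free access to food, given a bolus intravenous dose of 10 mg kg-1. Plasma levels measured 1 and 2 h after dosing.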

[4] = test system: Rattus norvegicus; test: Volume of distribution in Sprague-Dawley rat at 3 mg/kg, po; assay type: ADME, organism-based; details: in vivo
Method in brief: (§1)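 Female Sprague-Dawley rats, conscious, permanently cannulated, with free access to food. Dosed 1.0 mg kg-1 intravenously or 3.0 mg kg-1 orally as a suspension. Blood levels followed from 5 min to 48 h after dosing.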

[5] = Oral bioavailability in Sprague-Dawley rat at 3 mg/kg; assay type: ADME, organism-based; details: in vivo; method in brief: as §1

Papp B→A [1] [×10⁻⁶ cm/s] | Papp A→B [2] [×10⁻⁶ cm/s] | concentration at 2 h [3] [nM] | Vd [4] [L/kg] | bioavailability [5] [%] | Compound
7.7 | 1.4 |  |  |  | Cc1nc(NC(=O)N2CCC[C@H]2C(N)=O)sc1-c1ccc(S(C)(=O)=O)c(F)c1
17.4 | 14.5 | < 50 |  |  | Cc1nc(NC(=O)N2CCC[C@@]2(C)C(N)=O)sc1-c1csc(C(C)(C)C)n1
17.4 | 11.1 |  |  |  | Cc1nc(NC(=O)N2CC[C@H](C)[C@H]2C(N)=O)sc1-c1csc(C(C)(C)C)n1
12.4 | 0.9 |  |  |  | Cc1nc(NC(=O)N2CC[C@H](O)[C@H]2C(N)=O)sc1-c1csc(C(C)(C)C)n1
20.7 | 5.5 |  |  |  | Cc1nc(NC(=O)N2C[C@H](F)C[C@H]2C(N)=O)sc1-c1csc(C(C)(C)C)n1
8.4 | 0.7 |  |  |  | Cc1nc(NC(=O)N2C[C@H](O)C[C@H]2C(N)=O)sc1-c1csc(C(C)(C)C)n1
20.8 | 1.2 |  |  |  | Cc1nc(NC(=O)N2C[C@@H](O)C[C@H]2C(N)=O)sc1-c1csc(C(C)(C)C)n1
 |  |  | 3.3 | 59 | Cc1nc(NC(=O)N2C[C@H](N(C)C)C[C@H]2C(N)=O)sc1-c1csc(C2(C)CC2)n1
